Test results: ChEMBL document CHEMBL3808357, “Discovery of N-(3-((1-Isonicotinoylpiperidin-4-yl)oxy)-4-methylphenyl)-3-(trifluoromethyl)benzamide (CHMFL-KIT-110) as a Selective, Potent, and Orally Available Type II c-KIT Kinase Inhibitor for Gastrointestinal Stromal Tumors (GISTs)” (J Med Chem, 2016)
The source made the active and inactive calls. The calls are words filed in the database; no cut-off is given here.

Tests used:
[1] = target: Mast/stem cell growth factor receptor Kit (Homo sapiens) (UniProt P10721); experiment: Inhibition of Tel-fused cKIT (unknown origin) transfected in mouse BAF3 cells assessed as decrease in cell proliferation after 72 hrs by celltiter-glo/CCK8 assay; format: cell-based
Mast/stem cell growth factor receptor Kit (Homo sapiens), sequence (P10721 whole entry, the tested form may be a part): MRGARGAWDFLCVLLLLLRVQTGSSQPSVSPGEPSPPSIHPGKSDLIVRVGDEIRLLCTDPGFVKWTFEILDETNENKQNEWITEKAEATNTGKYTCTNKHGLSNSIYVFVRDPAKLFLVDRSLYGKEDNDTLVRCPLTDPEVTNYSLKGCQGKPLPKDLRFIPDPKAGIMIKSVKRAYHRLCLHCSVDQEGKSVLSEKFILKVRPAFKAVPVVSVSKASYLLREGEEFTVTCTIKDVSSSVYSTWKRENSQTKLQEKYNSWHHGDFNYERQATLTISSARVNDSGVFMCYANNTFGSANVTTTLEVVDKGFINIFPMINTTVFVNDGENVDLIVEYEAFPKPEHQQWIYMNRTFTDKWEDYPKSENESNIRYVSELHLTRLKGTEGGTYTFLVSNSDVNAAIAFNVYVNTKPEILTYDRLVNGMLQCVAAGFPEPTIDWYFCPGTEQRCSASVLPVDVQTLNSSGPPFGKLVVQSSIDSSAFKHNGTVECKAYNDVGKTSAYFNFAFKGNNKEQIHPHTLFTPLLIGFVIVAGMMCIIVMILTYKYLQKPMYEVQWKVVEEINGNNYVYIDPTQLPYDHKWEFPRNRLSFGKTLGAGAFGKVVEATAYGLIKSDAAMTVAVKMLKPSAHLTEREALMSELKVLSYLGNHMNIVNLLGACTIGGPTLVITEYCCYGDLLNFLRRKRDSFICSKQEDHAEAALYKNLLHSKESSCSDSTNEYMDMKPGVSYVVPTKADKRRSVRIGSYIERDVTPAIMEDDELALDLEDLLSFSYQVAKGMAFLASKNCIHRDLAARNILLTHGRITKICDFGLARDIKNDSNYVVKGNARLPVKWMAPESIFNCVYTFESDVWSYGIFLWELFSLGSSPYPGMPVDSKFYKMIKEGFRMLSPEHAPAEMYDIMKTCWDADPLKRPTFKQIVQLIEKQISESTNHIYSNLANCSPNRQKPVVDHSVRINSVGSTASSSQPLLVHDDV
In short: (§1)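 Cells were seeded at 1 to 3 × 10⁴ cells/mL with serial compound concentrations and incubated 72 h at 37 °C, 5% CO₂. Viability was read by CellTiter-Glo luminescence or CCK-8 absorbance (450/655 nm). GI50 values are from triplicate testing. GIST-T1 and CHO were grown in DMEM/10% FBS; GIST-882, GIST-48B and MV4-11 in IMDM/10% FBS; other lines in RPMI 1640/10% FBS.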

[2] = target: Mast/stem cell growth factor receptor Kit (Homo sapiens) (UniProt P10721); experiment: Inhibition of cKIT in human GIST48B cells assessed as suppression of STAT5 phosphorylation at Y694 up to 10 uM after 2 hrs by Western blot analysis; format: cell-based
[3] = Apparent clearance in Sprague-Dawley rat plasma at 10 mg/kg, po; format: ADME, organism-based; conditions: read-out: CL(app) (converted)
In short: (§2)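 Male Sprague-Dawley rats, 8 weeks old, fasted overnight, dosed iv or orally. Formulation was 5% DMSO/40% PEG400/55% saline at 1 mg/mL. Blood (~0.2 mL) was drawn from the jugular vein into heparin. Sampling: iv at 1 min to 8 h; oral at 5 min to 24 h. Plasma was separated by centrifugation at 2−8 °C and stored at −80 °C.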

GIST882 [4] = experiment: Induction of apoptosis in human GIST882 cells assessed as PARP cleavage up to 3 uM after 72 hrs by Western blot analysis; format: functional, cell-based
[5] = target: Mast/stem cell growth factor receptor Kit (Homo sapiens) (UniProt P10721); experiment: Inhibition of cKIT autophosphorylation at Y703 in human GIST882 cells up to 10 uM after 2 hrs by Western blot analysis; format: cell-based
[6] = Cell cycle arrest in human GISTT1 cells at 0.3 to 3 uM after 24 hrs by propidium iodide/RNase staining based flow cytometric analysis; format: functional
In short: (§3)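 Cells were then fixed in 70% cold ethanol at −20 °C overnight, stained with PI/RNase buffer and analysed by flow cytometry.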

[7] = Cell cycle arrest in human GIST882 cells at 0.3 to 3 uM after 48 hrs by propidium iodide/RNase staining based flow cytometric analysis; format: functional; in short: as §3
[8] = target: Platelet-derived growth factor receptor alpha (Homo sapiens) (UniProt P16234); experiment: Inhibition of PDGFRalpha phosphorylation at Y849 in human GISTT1 cells up to 10 uM after 2 hrs by Western blot analysis; format: cell-based
Platelet-derived growth factor receptor alpha (Homo sapiens), sequence (P16234 whole entry): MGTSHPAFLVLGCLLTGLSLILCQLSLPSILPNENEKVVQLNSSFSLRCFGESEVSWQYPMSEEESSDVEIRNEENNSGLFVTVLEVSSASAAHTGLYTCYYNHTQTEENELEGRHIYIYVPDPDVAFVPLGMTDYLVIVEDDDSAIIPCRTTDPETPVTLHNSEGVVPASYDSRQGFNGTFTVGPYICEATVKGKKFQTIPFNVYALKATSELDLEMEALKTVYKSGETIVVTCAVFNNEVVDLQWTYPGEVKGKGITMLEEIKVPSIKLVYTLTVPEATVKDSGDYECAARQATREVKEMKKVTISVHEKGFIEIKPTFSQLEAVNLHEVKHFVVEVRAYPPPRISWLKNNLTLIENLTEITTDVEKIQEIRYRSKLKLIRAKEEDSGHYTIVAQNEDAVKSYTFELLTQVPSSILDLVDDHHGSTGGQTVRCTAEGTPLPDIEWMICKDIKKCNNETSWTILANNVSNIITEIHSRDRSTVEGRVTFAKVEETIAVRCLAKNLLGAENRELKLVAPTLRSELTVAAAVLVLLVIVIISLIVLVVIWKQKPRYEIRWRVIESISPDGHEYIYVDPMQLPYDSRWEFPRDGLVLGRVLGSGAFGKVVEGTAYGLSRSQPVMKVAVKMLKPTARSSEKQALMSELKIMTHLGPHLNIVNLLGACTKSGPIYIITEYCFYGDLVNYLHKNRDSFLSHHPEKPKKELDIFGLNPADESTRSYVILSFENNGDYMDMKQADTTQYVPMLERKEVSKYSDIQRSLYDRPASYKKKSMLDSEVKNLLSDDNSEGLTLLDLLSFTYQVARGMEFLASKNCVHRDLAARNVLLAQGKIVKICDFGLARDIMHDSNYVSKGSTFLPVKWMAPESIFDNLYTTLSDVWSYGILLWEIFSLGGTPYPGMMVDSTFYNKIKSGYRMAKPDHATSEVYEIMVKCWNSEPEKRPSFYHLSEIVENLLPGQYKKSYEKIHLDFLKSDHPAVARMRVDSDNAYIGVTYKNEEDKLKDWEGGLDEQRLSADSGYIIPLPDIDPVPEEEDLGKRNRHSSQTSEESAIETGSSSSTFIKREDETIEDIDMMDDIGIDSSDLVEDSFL
In short: (§4)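 Cells were washed in cold PBS, lysed in RIPA and immunoblotted for phospho and total proteins, including pPDGFRα Y849/PDGFRβ Y857 and β-actin.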

[9] = Cell cycle arrest in human GIST48B cells at 0.3 to 3 uM after 24 hrs by propidium iodide/RNase staining based flow cytometric analysis; format: functional; in short: as §3
[10] = Cmax in Sprague-Dawley rat plasma at 1 mg/kg, iv; format: ADME, organism-based; design: dose 1 mg/kg, route intravenous; in short: as §2
[11] = target: T1, Platelet-derived growth factor receptor beta (Homo sapiens, UniProt P09619); experiment: Inhibition of human wild type partial length PDGFRbeta expressed in bacterial expression system assessed as residual activity at 1 uM by KinomeScan method
T1 sequence (P09619 whole entry): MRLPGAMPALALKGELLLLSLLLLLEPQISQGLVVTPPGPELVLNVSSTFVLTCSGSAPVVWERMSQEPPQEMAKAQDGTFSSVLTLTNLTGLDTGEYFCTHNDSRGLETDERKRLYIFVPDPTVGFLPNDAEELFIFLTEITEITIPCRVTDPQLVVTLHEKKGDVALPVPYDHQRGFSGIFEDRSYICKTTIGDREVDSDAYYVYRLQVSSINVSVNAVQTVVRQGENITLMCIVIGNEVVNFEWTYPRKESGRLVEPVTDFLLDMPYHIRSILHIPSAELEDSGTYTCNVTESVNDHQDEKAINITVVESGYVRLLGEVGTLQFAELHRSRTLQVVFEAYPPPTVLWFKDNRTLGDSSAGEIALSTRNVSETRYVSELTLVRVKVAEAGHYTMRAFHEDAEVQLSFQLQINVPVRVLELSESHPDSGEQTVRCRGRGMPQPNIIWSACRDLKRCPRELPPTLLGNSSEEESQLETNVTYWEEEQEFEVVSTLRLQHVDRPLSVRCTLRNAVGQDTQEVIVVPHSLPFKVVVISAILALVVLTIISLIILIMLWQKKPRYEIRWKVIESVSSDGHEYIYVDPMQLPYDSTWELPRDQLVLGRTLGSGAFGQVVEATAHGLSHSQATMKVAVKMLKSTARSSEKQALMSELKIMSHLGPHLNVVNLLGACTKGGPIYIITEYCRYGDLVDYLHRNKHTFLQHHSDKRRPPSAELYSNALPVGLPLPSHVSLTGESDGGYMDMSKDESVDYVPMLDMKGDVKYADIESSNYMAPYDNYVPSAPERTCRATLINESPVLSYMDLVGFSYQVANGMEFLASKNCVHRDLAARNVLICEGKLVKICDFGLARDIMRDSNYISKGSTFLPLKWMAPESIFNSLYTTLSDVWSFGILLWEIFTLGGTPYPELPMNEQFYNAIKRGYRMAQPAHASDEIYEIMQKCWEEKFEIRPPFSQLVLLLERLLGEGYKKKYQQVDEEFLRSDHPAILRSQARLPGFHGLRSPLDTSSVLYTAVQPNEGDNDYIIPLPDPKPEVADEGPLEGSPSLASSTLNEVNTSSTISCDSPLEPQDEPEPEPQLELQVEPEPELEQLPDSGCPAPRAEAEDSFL
In short: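 KinomeScan competitive binding panel of 468 kinases and mutants, compound tested at 1 μM; read-out is percent activity remaining (binding relative to control).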

[12] = Antiproliferative activity against human HL60 cells assessed as reduction in cell viability after 72 hrs by celltiter-glo/CCK8 assay; format: functional; conditions: HL-60, 72 h; in short: as §1
[13] = tested on: Mast/stem cell growth factor receptor Kit (Homo sapiens), P10721 [V559D,T670I]; experiment: Inhibition of Tel-fused cKIT T670I/V559D double mutant (unknown origin) transfected in mouse BAF3 cells assessed as decrease in cell proliferation after 72 hrs by celltiter-glo/CCK8 assay; format: cell-based
Mast/stem cell growth factor receptor Kit (Homo sapiens), P10721 [V559D,T670I], sequence (P10721 whole entry V559D/T670I, the tested form may be a part): as the sequence (P10721 whole entry, the tested form may be a part) above, with V559D, T670I counted along it
In short: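 Stable BaF3 lines made by retroviral transduction with mutagenized TEL-KIT MSCV vectors, puromycin selection 48 h, then gradual IL-3 withdrawal until IL-3-independent; grown in RPMI 1640 with 10% FBS. Cells at 1 to 3 × 10⁴ cells/mL exposed to a concentration series for 72 h; viability read by CellTiter-Glo luminescence or CCK-8 absorbance (450/655 nm); GI50 from triplicate testing.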

[14] = target: T1, Platelet-derived growth factor receptor beta; experiment: Inhibition of PDGFRbeta phosphorylation at Y857 in human GISTT1 cells up to 10 uM after 2 hrs by Western blot analysis; format: cell-based; in short: as §4
GIST882 [15] = experiment: Induction of apoptosis in human GIST882 cells assessed as caspase 3 cleavage up to 3 uM after 72 hrs by Western blot analysis; format: functional, cell-based

GI50 [1]: 0.19 µM
inhibition [2]: Active
CL/F [3]: 215 mL/min/kg
inhibition [5]: Active
inhibition [8]: Active
Cmax [10]: 511 ng/mL
Activity [11]: 0.2%
GI50 [13]: 5.31 µM
inhibition [14]: Active
Structure (SMILES): Cc1ccc(NC(=O)c2cccc(C(F)(F)F)c2)cc1OC1CCN(C(=O)c2ccncc2)CC1
Activity (GIST882 [4]): Active
Activity [6]: Active
Activity [7]: Active
Activity [9]: inactive
GI50 [12]: > 10 µM
Activity (GIST882 [15]): Active
